From ChEMBL document CHEMBL1157669, “New oligo-beta-(1,3)-glucan derivatives as immunostimulating agents” (Bioorg Med Chem, 2010) come the findings set out here.

Series [1] concerns Mus musculus. The series is described as follows: Immunostimulatory activity in BALB/c mouse assessed as induction of peripheral blood monocyte phagocytosis at 100 ug, ip after 24 hrs. Format: functional, organism-based. In a few lines: (§1)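 Female BALB/c mice (6–8 weeks) were injected ip with oligosaccharide 24 h before the test. Heparinised (5 IU/mL) orbital plexus blood was incubated with synthetic HEMA microspheres. Two smears from two parallel samples were stained with Accustain. Monocytes and granulocytes holding three or more particles were scored positive. Mean ± SD; P <0.05.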

Series [2] relates to Mus musculus. The series is described as follows: Immunostimulatory activity in BALB/c mouse assessed as decrease in lymphocyte count in peripheral blood at 100 ug, ip after 24 hrs. Format: functional, organism-based.
The subject of series [3] is Mus musculus. Put plainly: Immunostimulatory activity in BALB/c mouse assessed as induction of peripheral blood granulocyte phagocytosis at 100 ug, ip after 24 hrs. The format is functional, organism-based. In a few lines:
as §1

Series [4] concerns Mus musculus. The series is described as follows: Immunostimulatory activity in BALB/c mouse assessed as increase in granulocyte count in peripheral blood at 100 ug, ip after 24 hrs. Format: functional, organism-based.
Series [5] deals with Mus musculus. Put plainly: Immunostimulatory activity in BALB/c mouse assessed as induction of peritoneal macrophage phagocytosis at 100 ug, ip after 24 hrs. The format is functional, organism-based. The method in brief:
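Oligosaccharide was given ip to female BALB/c mice (6–8 weeks) 24 h before harvest. Peritoneal macrophages were isolated, diluted to 1×10⁷ in RPMI-1640 with 5% fetal calf serum, and incubated with HEMA microspheres. Smears were stained with Accustain, and phagocytosis was scored with differential counts; cells with three or more particles counted positive.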

In series [6] the test system is Mus musculus. The series is described as follows: Immunostimulatory activity in BALB/c mouse assessed as influx of macrophages into peritoneal cavity at 100 ug, ip after 24 hrs. Format: functional, organism-based. The method in brief: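 Female BALB/c mice (6–8 weeks) got one ip injection of sample. Peritoneal cavity cells were collected and percentages of macrophages, lymphocytes and mast cells scored. Values are the mean of three independent experiments ± SD.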

The subject of another series is PC-3. Put plainly: Cytotoxicity against human PC3 cells assessed as effect on cell growth at 0.1 to 25 uM after 24 to 48 hrs by Hoechst 3342 staining-based imaging analysis. Particulars: pc-3, 25 µM. The method in brief:
(§2)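 Human tumour lines (liver, colon, prostate, breast, lung) and resting normal diploid skin fibroblasts were grown per supplier guidance. 4×10³ cells/well attached for 24 h, then were exposed to increasing compound concentrations for 1 and 2 days. Cells were fixed in 4% paraformaldehyde, nuclei stained with Hoechst 3342, and counted by automated imaging from four pictures per well.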

The next series relates to HCT-116. Put plainly: Cytotoxicity against human HCT116 cells assessed as effect on cell growth at 0.1 to 25 uM after 24 to 48 hrs by Hoechst 3342 staining-based imaging analysis. The following applies: hct-116, 25 µM. In a few lines:
as §2

A short description of series [7]: Cytotoxicity against human NCI/ADR cells assessed as effect on cell growth at 0.1 to 25 uM after 24 to 48 hrs by Hoechst 3342 staining-based imaging analysis. The method in brief:
as §2

Series [8] in a line: Cytotoxicity against human HuH7 cells assessed as effect on cell growth at 0.1 to 25 uM after 24 to 48 hrs by Hoechst 3342 staining-based imaging analysis. The following applies: huh-7, 25 µM. The method in brief:
as §2

A further series relates to Caco-2. Put plainly: Cytotoxicity against human Caco-2 cells assessed as effect on cell growth at 0.1 to 25 uM after 24 to 48 hrs by Hoechst 3342 staining-based imaging analysis. Particulars: caco-2, 25 µM. In a few lines: as §2
Series [9] in a line: Cytotoxicity against human skin fibroblast assessed as effect on cell growth at 0.1 to 25 uM after 24 to 48 hrs by Hoechst 3342 staining-based imaging analysis. In a few lines: as §2
The species entered for series [10] is Mus musculus. Put plainly: Immunostimulatory activity in BALB/c mouse splenocytes assessed as induction of IL2 production at 100 ug after 72 hrs. The format is functional, organism-based. The following applies: Splenocyte. In a few lines: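 Spleen cells came from female BALB/c mice (6–8 weeks) injected ip with oligosaccharide; controls were PBS-injected mice. Cells were plated at 2×10⁶/mL in RPMI-1640 with 5% FCS, with Concanavalin A added to positive-control wells. After 72 h at 37 °C and 5% CO₂, supernatant IL-2 was measured with a Quantikine mouse IL-2 kit. Mean of three independent experiments ± SD.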

The structures appear in SMILES notation. Activity calls are given as the source filed them. No cut-off for these calls is given here.

`OC[C@H]1O[C@@H](O[C@@H]2[C@@H](O)[C@H](O[C@@H]3[C@@H](O)[C@H](O[C@@H]4[C@@H](O)[C@H](O[C@@H]5[C@@H](O)[C@H](O)O[C@H](CO)[C@H]5O)O[C@H](CO)[C@H]4O)O[C@H](CO)[C@H]3O)O[C@H](CO)[C@H]2O)[C@H](O)[C@@H](O)[C@@H]1O`: the result with Mus musculus [1], with Mus musculus [2], in the series with Mus musculus [3], in the series on Mus musculus [4], in the series on Mus musculus [5] and with Mus musculus [6] was Active.

As for `OC[C@H]1O[C@@H](O[C@@H]2[C@@H](O)[C@H](O[C@@H]3[C@@H](O)[C@H](O[C@@H]4[C@@H](O)[C@H](O[C@@H]5[C@@H](O)[C@H](O[C@@H]6[C@@H](O)[C@H](O[C@@H]7[C@@H](O)[C@H](O)O[C@H](CO)[C@H]7O)O[C@H](CO)[C@H]6O)O[C@H](CO)[C@H]5O)O[C@H](CO)[C@H]4O)O[C@H](CO)[C@H]3O)O[C@H](CO)[C@H]2O)[C@H](O)[C@@H](O)[C@@H]1O`, the result in the series on Mus musculus [1], in the series on Mus musculus [2], with Mus musculus [3], in the series with Mus musculus [4], in the series on Mus musculus [5] and with Mus musculus [6] was Active.

Regarding `OC[C@H]1O[C@@H](O[C@@H]2[C@@H](O)[C@H](O[C@@H]3[C@@H](O)[C@H](O[C@@H]4[C@@H](O)[C@H](O[C@@H]5[C@@H](O)[C@H](O[C@H]6[C@H](O)[C@@H](CO)OC(O)[C@H]6O)O[C@H](CO)[C@H]5O)O[C@H](CO)[C@H]4O)O[C@H](CO)[C@H]3O)O[C@H](CO)[C@H]2O)[C@H](O)[C@@H](O)[C@@H]1O` (some centres not stated), the Activity entry (in the series with PC-3; in the series on HCT-116; in series [7]; in series [8]; with Caco-2; in [9]) was “Non-toxic” throughout. Further, the result with Mus musculus [1], in the series on Mus musculus [2], with Mus musculus [3], in the series on Mus musculus [4], with Mus musculus [5] and with Mus musculus [6] was Active.

With `OC[C@H]1O[C@@H](O[C@@H]2[C@@H](O)[C@H](O[C@@H]3[C@@H](O)[C@H](O[C@@H]4[C@@H](O)[C@H](O[C@H]5[C@H](O)[C@@H](CO)OC(O)[C@H]5O)O[C@H](CO)[C@H]4O)O[C@H](CO)[C@H]3O)O[C@H](CO)[C@H]2O)[C@H](O)[C@@H](O)[C@@H]1O` (some centres not stated), the Activity result (in the series on PC-3; with HCT-116; in [7]; in [8]; in the series with Caco-2; in series [9]) was “Non-toxic” in each case. Also, the result in the series on Mus musculus [1], in the series on Mus musculus [2], with Mus musculus [3], in the series on Mus musculus [4], in the series with Mus musculus [5] and in the series on Mus musculus [6] was Active. For the same molecule, the outcome in the series filed under Mus musculus [10] was Active.
